Data: PMC6075869 (Journal of medicinal chemistry, 2017)
pIC50, pKi: −log10 of the molar value.

Tests used:
[1] = molecular target: HIV type 1 protease; conditions: cited from earlier work
[2] = tested on: human sodium/glucose cotransporter 2; conditions: cited from earlier work
[3] = tested on: human sodium/glucose cotransporter 1; conditions: cited from earlier work
[4] = tested on: carbonic anhydrase II; conditions: cited from earlier work
[5] = tested on: inducible human nitric-oxide synthase; conditions: cited from earlier work
[6] = tested on: brain human nitric-oxide synthase; conditions: cited from earlier work
[7] = tested on: endothelial human nitric-oxide synthase; conditions: cited from earlier work
[8] = tested on: muscarinic M3 receptor; assay: Functional assay, agonist activity on M3; format: cell-based
[9] = tested on: M5; assay: Tango assay, agonist activity on M5; format: cell-based
[10] = tested on: muscarinic receptor M2; assay: Radioligand binding assay; conditions: no significant affinity up to 10 μM
[11] = tested on: muscarinic M3 receptor; assay: Radioligand binding assay
[12] = tested on: muscarinic receptor M4; assay: Radioligand binding assay; conditions: no significant affinity up to 10 μM
[13] = tested on: M5; assay: Functional assay, antagonist activity on M5; format: cell-based
[14] = molecular target: muscarinic acetylcholine receptor (mAchR) M5 (Homo sapiens, UniProt P08912); assay: Radioligand binding assay
Chain of muscarinic acetylcholine receptor (mAchR) M5 (P08912 whole entry): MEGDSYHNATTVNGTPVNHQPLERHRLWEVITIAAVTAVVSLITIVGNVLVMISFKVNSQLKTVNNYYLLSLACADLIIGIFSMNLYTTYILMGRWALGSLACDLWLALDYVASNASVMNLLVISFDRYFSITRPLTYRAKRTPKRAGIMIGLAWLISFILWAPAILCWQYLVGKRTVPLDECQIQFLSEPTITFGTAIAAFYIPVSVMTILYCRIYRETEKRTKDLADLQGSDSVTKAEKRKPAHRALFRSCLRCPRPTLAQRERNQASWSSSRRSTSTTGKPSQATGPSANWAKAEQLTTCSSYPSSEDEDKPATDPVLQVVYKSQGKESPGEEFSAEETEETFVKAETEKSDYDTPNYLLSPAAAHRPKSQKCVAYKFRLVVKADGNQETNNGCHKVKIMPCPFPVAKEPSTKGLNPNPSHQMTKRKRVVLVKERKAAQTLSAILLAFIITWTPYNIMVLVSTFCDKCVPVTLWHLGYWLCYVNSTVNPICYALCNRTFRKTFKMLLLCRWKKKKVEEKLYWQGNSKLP

[15] = tested on: muscarinic receptor M1; assay: Radioligand binding assay; conditions: no significant affinity up to 10 μM
[16] = molecular target: metabotropic glutamate receptor 2; conditions: cited from earlier work
[17] = molecular target: metabotropic glutamate receptor 3; conditions: cited from earlier work
[18] = molecular target: muscarinic acetylcholine receptor M2; conditions: cited from earlier work
[19] = molecular target: muscarinic acetylcholine receptor M1; conditions: cited from earlier work
[20] = molecular target: σ opioid receptor; conditions: cited from earlier work
[21] = molecular target: human nicotinic acetylcholine receptor (nAchR) α2β4; assay: Radioligand binding assay
[22] = molecular target: nAchR α3β4 (Rattus norvegicus, UniProt P04757+P12392); assay: Radioligand binding assay; conditions: for ligand efficiency (LE): calculated from Ki
Chain of nAchR α3β4 (P04757 26-499): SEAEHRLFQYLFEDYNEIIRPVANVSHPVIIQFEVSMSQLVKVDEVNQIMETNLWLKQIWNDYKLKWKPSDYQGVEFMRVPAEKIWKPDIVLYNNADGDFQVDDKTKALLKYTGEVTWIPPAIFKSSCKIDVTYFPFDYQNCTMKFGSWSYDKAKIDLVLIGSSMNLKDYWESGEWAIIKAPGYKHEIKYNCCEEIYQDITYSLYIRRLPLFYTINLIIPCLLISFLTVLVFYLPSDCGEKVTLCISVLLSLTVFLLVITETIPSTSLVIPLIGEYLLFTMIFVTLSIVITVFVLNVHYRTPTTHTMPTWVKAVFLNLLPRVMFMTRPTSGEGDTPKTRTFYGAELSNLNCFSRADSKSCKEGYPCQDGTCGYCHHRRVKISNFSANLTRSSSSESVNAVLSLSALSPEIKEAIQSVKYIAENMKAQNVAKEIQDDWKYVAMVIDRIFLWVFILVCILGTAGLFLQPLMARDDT
Chain of nAchR α3β4 (P12392 21-495): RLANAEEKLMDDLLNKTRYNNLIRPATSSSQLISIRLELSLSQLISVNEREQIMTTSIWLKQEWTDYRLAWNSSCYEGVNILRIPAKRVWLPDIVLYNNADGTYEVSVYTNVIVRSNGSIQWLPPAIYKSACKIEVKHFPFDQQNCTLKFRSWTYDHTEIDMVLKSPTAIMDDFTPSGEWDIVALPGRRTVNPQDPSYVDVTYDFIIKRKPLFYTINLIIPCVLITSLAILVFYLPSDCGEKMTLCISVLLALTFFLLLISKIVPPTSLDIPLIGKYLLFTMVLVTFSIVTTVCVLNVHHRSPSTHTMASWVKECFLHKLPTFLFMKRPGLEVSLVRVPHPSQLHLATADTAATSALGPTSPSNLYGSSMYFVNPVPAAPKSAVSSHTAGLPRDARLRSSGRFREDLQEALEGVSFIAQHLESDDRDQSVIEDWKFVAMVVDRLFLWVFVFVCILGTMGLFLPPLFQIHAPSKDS

[23] = molecular target: nAchR α4β4 (Rattus norvegicus, UniProt P09483+P12392); assay: Radioligand binding assay
Chain of nAchR α4β4 (P09483 31-630): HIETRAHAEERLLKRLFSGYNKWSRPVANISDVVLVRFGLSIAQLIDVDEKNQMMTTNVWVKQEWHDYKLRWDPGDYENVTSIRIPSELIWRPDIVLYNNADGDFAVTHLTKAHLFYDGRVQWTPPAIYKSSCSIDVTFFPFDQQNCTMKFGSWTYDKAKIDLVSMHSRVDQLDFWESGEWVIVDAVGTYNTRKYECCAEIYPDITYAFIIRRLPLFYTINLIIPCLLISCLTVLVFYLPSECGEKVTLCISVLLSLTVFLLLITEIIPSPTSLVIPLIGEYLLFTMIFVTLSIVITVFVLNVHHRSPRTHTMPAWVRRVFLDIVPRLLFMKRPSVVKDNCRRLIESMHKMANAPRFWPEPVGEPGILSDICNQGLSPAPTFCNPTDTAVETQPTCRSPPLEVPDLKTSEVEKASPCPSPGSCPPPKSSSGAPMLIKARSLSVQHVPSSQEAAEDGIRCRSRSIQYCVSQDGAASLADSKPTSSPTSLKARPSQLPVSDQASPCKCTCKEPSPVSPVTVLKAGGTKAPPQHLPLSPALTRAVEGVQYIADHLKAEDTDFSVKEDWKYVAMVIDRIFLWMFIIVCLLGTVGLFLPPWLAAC
Chain of nAchR α4β4 (P12392 21-495): as the sequence (P12392 21-495) above
Procedure, shortened: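 Ki from radioligand binding run by the NIMH PDSP protocols. Ligand efficiency derived from Ki as LE = −RT(lnKi)/Nheavy ≈ −1.373 log10Ki/Nheavy. R is the gas constant, T is the experimental temperature in Kelvin, and Nheavy is the heavy-atom count. LE is expressed in kcal/mol/heavy atom.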

[24] = tested on: vesicular acetylcholine transporter; conditions: cited from earlier work
[25] = molecular target: 5-HT1B receptor; conditions: agonist; cited from earlier work
[26] = molecular target: 5-HT3 receptor; conditions: antagonist; cited from earlier work
[27] = molecular target: 5-HT2 receptor; conditions: agonist; cited from earlier work
[28] = molecular target: 5-HT1A receptor; conditions: agonist; cited from earlier work
[29] = molecular target: histamine H3 receptor; conditions: cited from earlier work

Structure (SMILES): O=C1N(Cc2ccc(O)cc2)[C@H](Cc2ccccc2)[C@H](O)[C@@H](O)[C@@H](Cc2ccccc2)N1Cc1ccc(O)cc1 [CHEMBL35860]
- pKi [1]: 9.92

Structure (SMILES): O=C1N(Cc2ccccc2)[C@@H](Cc2ccccc2)[C@H](O)[C@@H](O)[C@H](Cc2ccccc2)N1Cc1ccccc1 [CHEMBL148543]
- pKi [1]: 6.25

Structure (SMILES): N#Cc1ccc(Cc2cc([C@@H]3O[C@H](CO)[C@@H](O)[C@H](O)[C@H]3O)ccc2Cl)cc1 [CHEMBL1807550]
- pIC50 [2]: 5.00
- pIC50 [3]: 8.00

Structure (SMILES): NS(=O)(=O)c1cc2c(s1)S(=O)(=O)CCC2 [CHEMBL333193]
- affinity [4]: 3.3 nM

Structure (SMILES): NC1=NCCCSC1 [CHEMBL186856]
- pIC50 [5]: 5.92
- pIC50 [6]: 5.55
- pIC50 [7]: 4.98

Structure (SMILES): CCC(=O)OC1(c2ccccc2)CCN(C)CC1C (stereo not shown) [Alphaprodine]
- agonist activity on M3 [8]: no agonist activity
- agonist activity on M5 [9]: no agonist activity
- affinity [10]: > 10 µM
- binding to M3 [11]: did not bind
- affinity ([11]; no significant affinity up to 10 μM): > 10 µM
- affinity [12]: > 10 µM
- antagonist activity on M5 [13]: antagonist
- pKi [14]: 6.11
- ligand efficiency (LE) ([14]; calculated from Ki): 0.442 kcal/mol/heavy atom
- affinity [15]: > 10 µM

Structure (SMILES): N[C@@]1(C(=O)O)C[S+]([O-])[C@H]2[C@H](C(=O)O)[C@H]21 (stereo partly shown) [CHEMBL218710]
- pKi [16]: 6.29
- pKi [17]: 6.35

Structure (SMILES): C[C@@H]1OC(=O)[C@@H]2C[C@@H]3CCCC[C@@H]3[C@@H](/C=C/[C@H]3CCC[C@H](C)N3C)[C@H]12 [CHEMBL301670]
- pIC50 [18]: 7.02
- pIC50 [19]: 6.37

Structure (SMILES): C[C@@H]1OC(=O)[C@H]2C[C@H]3CCCC[C@H]3[C@H](/C=C\[C@H]3CCC[C@H](C)N3C)[C@@H]12 [CHEMBL58824]
- pIC50 [18]: 6.07
- pIC50 [19]: 6.07

Structure (SMILES): N[C@@]1(C(=O)O)CS[C@H]2[C@H](C(=O)O)[C@H]21 [CHEMBL8839]
- pKi [16]: 7.39
- pKi [17]: 8.33

Structure (SMILES): CN(CCc1ccc2ccccc2c1)[C@H]1CCCC[C@H]1N1CCCC1 [CHEMBL606937]
- pIC50 [20]: 7.43

Structure (SMILES): NC1CCCC1c1ccccc1 (stereo not shown) [cypenamine]
- pKi [21]: 5.33
- pKi [22]: 5.57
- ligand efficiency (LE) [22]: 0.637 kcal/mol/heavy atom
- pKi [23]: 5.39
- ligand efficiency (LE) ([23]; calculated from Ki): 0.616 kcal/mol/heavy atom

Structure (SMILES): OC1CCCCC1N1CCC(C2CCCCC2)CC1 (stereo not shown) [CHEMBL21309]
- affinity [24]: 40 nM

Structure (SMILES): CN(CCc1ccc2c(c1)OCO2)[C@@H]1CCCC[C@@H]1N1CCCC1 [CHEMBL606938]
- pIC50 [20]: 7.47

Structure (SMILES): NC1=NCCCS1 [CHEMBL306541]
- pIC50 [5]: 5.54
- pIC50 [6]: 5.49
- pIC50 [7]: 5.15

Structure (SMILES): Clc1cccc(SC2CCNCC2)n1 [Anpirtoline]
- pKi [25]: 7.55
- pKi [22]: 5.47
- ligand efficiency (LE) [22]: 0.536 kcal/mol/heavy atom
- pKi [26]: 7.52
- pKi [27]: 5.83
- pKi [28]: 6.82

Structure (SMILES): NS(=O)(=O)c1cc2c(s1)SCCC2=O [CHEMBL158261]
- affinity [4]: 3.6 nM

Structure (SMILES): C[C@@H]1CCCN1CCc1ccns1 [CHEMBL255141]
- pKi [29]: 7.77

Structure (SMILES): OC1CCCCC1N1CCC(C2CCN(C3CCCCC3O)CC2)CC1 (stereo not shown) [CHEMBL20429]
- affinity [24]: 200 nM

Structure (SMILES): CCOc1ccc(Cc2cc([C@@H]3O[C@H](CO)[C@@H](O)[C@H](O)[C@H]3O)ccc2Cl)cc1 [CHEMBL3125318]
- pIC50 [3]: 5.51

Structure (SMILES): C[C@@H]1CCCN1CCc1ccccn1 [CHEMBL270807]
- pKi [29]: 6.70
